Tb hexokinase = blocks Trypanosoma brucei hexokinase 1 activity; recombinant TbHK1, G6PDH-coupled NADH A340; inhibition, % at 10 µM; hit rate 0.11% among 220,000;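 active = inhibition of 50% or more in the single-dose primary screen; inactive = inhibition below 50%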
Autophagy HCS = alters autophagy in cells. MEF GFP-LC3 puncta imaging; test concentration mostly 10 µM. hit rate 0.98% among 190,000. calls only at 10 µM (by protocol);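 active = percentage of spot-positive cells more than 3 SD above its plate mean, without a fluorescence outlier flag or 80% toxicity; inconclusive = no clear call, values can overlap the other calls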;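 also: spot-positive cell cutoff set from DMSO-treated cells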
MT stabilize HCS = microtubule stabilization, imaging screen; % tubulin-high responders, % at 10 µM; hit rate 0.83% among 200,000; HeLa tubulin immunostaining HCS, 24 h; share of cells brighter than vehicle mean+2SD;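 active = plate Z-score above 3 for both tubulin-high and condensed-nucleus cell shares, with cell loss under 80%, at 10 µM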;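 also: anti alpha tubulin signal scored within the nucleus-defined area of each cell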
b-catenin transl = beta-catenin nuclear translocation modulation. HeLa beta-catenin nuclear translocation, immunofluorescence imaging. hit rate 0.3% among 190,000. nuclear translocation activity, % at 5 µM;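 active = nuclear translocation activity above 50% at 5 µM, with a well cell count of 50 or more; inconclusive = wells under 50 cells across six images, flagged as toxic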;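 also: per-cell ratio of nuclear to cytoplasmic median beta-catenin stain intensity; plate controls were DMSO negative control for no effect and GSK-3 inhibitor IX positive control for full effect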
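System: HeLa cells, endogenous beta-catenin; compound dosing: 5 µM primary single dose, 0.1% DMSO, 0.02–20 µM confirmation series; incubation: 24 h compound exposure at 37°C, 5% CO2; signal: beta-catenin immunofluorescence imaging with DAPI; evaluation: % activation, nuclear-to-cytoplasmic median beta-catenin signal ratio per cell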
Insulin prom up = MIN6 insulin promoter up-regulation | MIN6 insulin promoter-GFP reporter, high-content imaging; active compounds read high | z-score at 5 µM | hit rate 0.3% among 190,000 | AID 1625;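 active = z-score above 3 at 5 µM with at least 500 cells counted in the well; inconclusive = wells under 500 cells, flagged as cytotoxic or low count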
The depositor's hits bear a star; i = inactive; ? = inconclusive; / = not tested or not shown; + = active, no number. Rows were chosen to be rich in hits. Some 1.9% of all compounds tested hit in one or more screens of this group.

SMILES | Tb hexokinase | Autophagy HCS | MT stabilize HCS | b-catenin transl | Insulin prom up
CC(C)CCn1nnnc1CN1CCN(c2ccccc2)CC1 | 4 | i | 5 | 0 | -0.25
O=C(/C=C/c1ccco1)Nc1nnc(-c2ccco2)s1 | -1 | i | 8.2* | 12 | 0.03
Nc1cccc(CCc2nc3cc4ccccc4cc3[nH]2)c1 | 10 | i | 18 | 81* | 0.23
CC(=O)Nc1nc2ccccc2n1CCOc1ccccc1 | -3 | i | 3 | / | 0.48
O=C(CN1CCCc2ccccc21)NCCc1ccc(F)cc1 | -4 | i | 2 | -1 | 0.84
Cc1cccc(C(=O)N2CCC(n3nnc4cc(F)ccc43)CC2)c1 | -2 | i | 3 | -2 | -0.02
N#CC1=C(N)Oc2c(ccc3cccnc23)C1c1cccnc1 (configuration not stated) | 2 | i | 22* | 56* | 0.59
CCc1nc(N2CCCCC2)c2oc3ccccc3c2n1 | -5 | i | 3 | 3 | -0.13
COc1cc(NC(=O)c2cc(Cl)ccc2Cl)ccc1-c1cc2ccccc2oc1=O | -2 | + | 4 | -1 | -0.24
CCOC(=O)c1c(NC(=O)c2ccco2)sc2c1CCCC2 | -12 | i | 2 | -2 | -0.55
COc1ccc(C2C(C#N)=C(N)N3C(=C2C#N)Sc2ccccc23)cc1 (configuration not stated) | 4 | + | 4 | -4 | 1.3
CC(=O)/C=C/n1c(=S)oc2ccccc21 | 15 | + | 2 | -1 | -1.3
CCOc1ccccc1C1CC(=O)NC2=C1C(=O)CCC2 (configuration not stated) | 7 | i | 58* | 22 | 0.47
COc1ccc(-c2coc3cc4oc(=O)cc(C)c4cc23)cc1F | -10 | i | 7 | 15 | 0.63
CCOC(=O)c1[nH]c(C)c(CN(C(C)=O)c2ccc(OCC)cc2)c1C | 8 | i | 20* | 5 | -0.42
COc1ccc(CCn2cnc(=O)c(C#N)c2C)cc1OC | 4 | i | 2 | 0 | -0.11
NNC(=O)c1cc2cc3ccccc3nc2s1 | -17 | i | 2 | 1 | -0.81
O=C(NCc1ccco1)c1cc([N+](=O)[O-])ccc1N1CCCCC1 | -9 | i | 3 | 2 | -0.31
COC(=O)c1c(NC(=O)CCNCc2ccco2)sc2c1CCC2 | -6 | / | / | 1 | -0.26
Cc1ccc(-n2c(C)nc3c(cnn3-c3ccc(F)cc3)c2=O)cc1C | -4 | + | 2 | -1 | -0.4
Cc1ccc(Cl)c(NC(=O)COC(=O)c2ccccc2C(=O)c2ccc(Cl)c([N+](=O)[O-])c2)c1Cl | 4 | + | 6 | 4 | -0.15
COCCOC(=O)c1[nH]c2c(c1C)C(=O)CC(c1cccs1)C2 (configuration not stated) | -2 | + | 23* | 21 | 0.49
N#Cc1c(-c2ccccc2)c(-c2ccccc2)nn(CC(=O)NNC(=O)Nc2ccc(Cl)c(Cl)c2)c1=O | 5 | i | 21* | 20 | 0.39
Cc1ccc(NC(=O)CN2C(=O)N/C(=C/c3ccc(C)s3)C2=O)cc1 | -14 | + | 3 | 0 | 1
O=C(NCCc1ccc(Cl)cc1)c1ccc2nc[nH]c2c1 | -5 | i | 2 | -1 | 0.84
SMILES | Tb hexokinase | Autophagy HCS | MT stabilize HCS | b-catenin transl | Insulin prom up
Fc1ccc(Br)cc1C1C=C(c2ccc(Br)s2)Nc2ncnn21 (configuration not stated) | -8 | i | 6 | 50* | 0.35
O=C(COC(=O)c1c(F)cccc1F)c1ccc[nH]1 | -5 | / | / | 1 | -0.68
C=CCSc1nnc(C)c(/C=C/Nc2ccc(Cl)cc2)n1 | -6 | + | 3 | -6 | /
CCCCCNc1nc2sc3c(c2c(=O)n1-c1cccc(Cl)c1)CCN(C)C3 | -34 | / | / | 0 | -0.26
CCCCCCc1cc2cc(S(=O)(=O)c3ccc(F)cc3)c(=O)oc2cc1O | -6 | i | 4 | 0 | 0.62
Cc1ccc(NCC(=O)N=Nc2c(O)[nH]c3ccc([N+](=O)[O-])cc23)cc1 | -39 | / | / | -2 | 1.1
Cc1ccc(NC(=O)CSc2nc3ccccc3c3nc4ccccc4n23)cc1 | 3 | i | 33* | 148* | -0.81
CCc1nc(N2CCCCC2C)c2oc3ccccc3c2n1 (configuration not stated) | 0 | i | 31* | 114* | -0.2
CCc1nnc(NC(=O)CSc2nnc(-c3ccccc3O)n2-c2ccc(C)cc2C)s1 | 4 | i | 38* | 0 | -0.22
COc1ccc(-c2noc(-c3ccoc3C)n2)cc1 | -3 | i | 10* | 2 | -0.17
CCOC(=O)c1c(N/N=C/c2cccnc2)n[nH]c1C | -49 | / | / | 14 | 0.72
Cc1ccsc1C1Nc2ccc3ncccc3c2C2=C1C(=O)CC(C)(C)C2 (configuration not stated) | -8 | i | 37* | -2 | 1.1
COC(=O)c1ccc(NC(=O)Nc2ccc(F)cc2F)cc1 | -3 | + | 3 | -2 | -0.9
CCN(CC)c1ccc(/C=C/C(=O)c2ccc(Br)cc2)cc1 | -6 | + | 3 | -1 | /
COCCn1c(N)c(Sc2ccccc2[N+](=O)[O-])c(=O)[nH]c1=O | -10 | / | / | -1 | -0.17
Cc1ccc(CN2CCC(c3cc(-c4cccs4)n[nH]3)CC2)cc1 | -5 | i | 3 | 1 | -0.62
COc1ccc(Nc2nc(N3CCCC3)nc3ccccc23)c(OC)c1 | -19 | + | 3 | / | -1.8
O=C(/C=C/c1ccc2c(c1)OCO2)Nc1ccc(Cl)cn1 | -8 | i | 3 | -2 | -0.86
CSc1nnnn1-c1c(C)cccc1C | -5 | / | / | 0 | -0.37
CCOCCCNC(=O)/C(C#N)=C/c1cc(OC)c(O)c([N+](=O)[O-])c1 | -12 | i | 24* | 1 | 0.47
CC1CCCC(C)N1/N=C/c1ccc(N(C)C)cc1 (configuration not stated) | -34 | i | 4 | 3 | /
Cc1ccc(S(=O)(=O)c2cc3c(=O)n4ccccc4nc3n(Cc3ccco3)c2=N)cc1C | 24 | + | 2 | / | /
CN(C)/N=C/C=C1\CCC/C(=C\c2ccc(F)c(F)c2)C1=O | -12 | + | 5 | 3 | -0.45
CCNC(=O)CC1C(=O)N(CC)C(=S)N1NC(=O)c1cccnc1 (configuration not stated) | -5 | i | 2 | 0 | -0.48
CC(C)CN1C(=O)/C(=C/c2c(N3CCc4ccccc4C3)nc3ccccn3c2=O)SC1=S | -7 | / | / | 1 | 17*
COc1ccc(/C=N/OC(=O)Nc2ccccc2OC)cc1 | 8 | i | 19* | -1 | 0.66
Cn1ccnc1C(=O)c1cc(SCC(=O)N2CCOCC2)nc2ccccc12 | -17 | i | 4 | 6 | 0.31
Cc1ccc(S(=O)(=O)N2CCC(C(=O)N3CCC[C@H]3C(=O)NCc3ccccc3)CC2)cc1 | -4 | i | 3 | 3 | -0.08
